Folding enthalpy and Tm data for 76 sequences are collected here from the array DNA melting data of Ke et al. (doi:10.1101/2024.01.08.574731).

Data set [1] is described as follows: folding enthalpy; higher = less favourable; fluorescence melt of hairpins on a sequencing array, two-state fit. Conditions: sodium 0.088 M. The procedure, abridged:
(§1)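 Cy3 fluorescence of library hairpins on a sequenced MiSeq flow cell, with annealed Cy3 and quencher oligos, was imaged in 50 mM Na-HEPES pH 8.0, 25 mM NaCl in 2.5 °C steps up to 60 °C. Signals were normalised to pre-quench Cy3 and to control variants. Melting temperature and folding enthalpy came from bootstrapped two-state fits, inverse-variance combined over four replicates. Fitted temperatures were raised by 9.35 °C to match UV melts.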

A short description of data set [2]: melting temperature; fluorescence melt of hairpins on a sequencing array, two-state fit, raised by 9.35 °C to match UV melts. Conditions: sodium 0.088 M. The procedure, abridged: as §1

Consider GATCTAATTCTAGATC ((((((....)))))), for which the folding enthalpy in data set [1] was -29.9 kcal/mol. The Tm in data set [2] was found to be 37 °C.
For GATCTACAACTAGATC ((((((....)))))) the same measures were -25.6 kcal/mol and 34.1 °C.
For GATCTACACTTAGATC ((((((....)))))), in that order: -44.7 kcal/mol and 43.4 °C.
For GATCTACATGTAGATC ((((((....)))))), in that order: -45.9 kcal/mol and 52.5 °C.
For the sequence GATCTACATTTAGATC ((((((....)))))), in data set [1], the folding enthalpy is -35.3 kcal/mol. Also, the Tm in data set [2] was determined as 39 °C.
Regarding GATCTACCATAGATC ((((((...)))))), the folding enthalpy in data set [1] was -30.5 kcal/mol. Also, in data set [2], the Tm came to 37.5 °C.
On to GATCTACGACTAGATC ((((((....)))))), for which the folding enthalpy in data set [1] was -32.1 kcal/mol. Moreover, in data set [2], the Tm stood at 35 °C.
For GATCTACGAGTAGATC ((((((....)))))), in that order: -37.8 kcal/mol and 52.3 °C.
On to GATCTACGCATAGATC ((((((....)))))), for which the folding enthalpy in data set [1] was -28.5 kcal/mol. In addition, in data set [2], the Tm amounted to 42.7 °C.
For GATCTACGGCTAGATC ((((((....)))))) the same measures were -28.7 kcal/mol and 37.1 °C.
For GATCTACGGTAGATC ((((((...)))))), in that order: -37.3 kcal/mol and 41.4 °C.
For GATCTACGTCTAGATC ((((((....)))))), in that order: -20.7 kcal/mol and 40.7 °C.
Consider GATCTACGTTTAGATC ((((((....)))))), for which, in data set [1], the folding enthalpy is -32.4 kcal/mol. Moreover, the Tm in data set [2] was found to be 39.1 °C.
For GATCTACTATTAGATC ((((((....)))))) the same measures were -33.1 kcal/mol and 38.6 °C.
Consider GATCTACTCTAGATC ((((((...)))))), for which the folding enthalpy in data set [1] was -31 kcal/mol. In addition, the Tm in data set [2] came out at 40.6 °C.
For GATCTAGAAGTAGATC ((((((....)))))) the same measures were -27.6 kcal/mol and 39.9 °C.
For GATCTAGAGATAGATC ((((((....)))))) the same measures were -26.2 kcal/mol and 39.1 °C.
For GATCTAGAGCTAGATC ((((((....)))))) the same measures were -29.4 kcal/mol and 39.4 °C.
Consider GATCTAGATATAGATC ((((((....)))))), for which the folding enthalpy in data set [1] was -34.4 kcal/mol. Also, the Tm in data set [2] stood at 46.8 °C.
For GATCTAGCCGTAGATC ((((((....)))))) the same measures were -31.2 kcal/mol and 44.5 °C.
For GATCTAGCCTTAGATC ((((((....)))))) the same measures were -38.6 kcal/mol and 44.4 °C.
On to GATCTAGGATTAGATC ((((((....)))))), for which the folding enthalpy in data set [1] was -29.1 kcal/mol. Also, in data set [2], the Tm is 44.8 °C.
As to GATCTAGGCGTAGATC ((((((....)))))), the folding enthalpy in data set [1] was -32.4 kcal/mol. For the same sequence, in data set [2], the Tm was 45.4 °C.
For GATCTAGGTATAGATC ((((((....)))))) the same measures were -34.7 kcal/mol and 47.5 °C.
As for GATCTAGGTCTAGATC ((((((....)))))), the folding enthalpy in data set [1] is -37.1 kcal/mol. Moreover, the Tm in data set [2] worked out at 46.2 °C.
For GATCTAGTCCTAGATC ((((((....)))))), in that order: -31.9 kcal/mol and 47.4 °C.
With GATCTAGTCTAGATC ((((((...)))))), the folding enthalpy in data set [1] is -34.2 kcal/mol. Further, the Tm in data set [2] amounted to 41.1 °C.
For GATCTAGTTCTAGATC ((((((....)))))) the same measures were -34.8 kcal/mol and 46.6 °C.
As to GATCTATACCTAGATC ((((((....)))))), in data set [1], the folding enthalpy was -34.7 kcal/mol. In addition, in data set [2], the Tm came to 43.2 °C.
For the sequence GATCTATACTTAGATC ((((((....)))))), in data set [1], the folding enthalpy is -46.9 kcal/mol. Besides, the Tm in data set [2] was found to be 45.6 °C.
For GATCTATAGTAGATC ((((((...)))))) the same measures were -22.4 kcal/mol and 38.6 °C.
For GATCTATATCTAGATC ((((((....)))))) the same measures were -27.6 kcal/mol and 36.2 °C.
For GATCTATCATTAGATC ((((((....)))))) the same measures were -28.2 kcal/mol and 42.1 °C.
In the case of GATCTATCTCTAGATC ((((((....)))))), the folding enthalpy in data set [1] was -28.3 kcal/mol. In addition, the Tm in data set [2] was 39.6 °C.
For GATCTATCTGTAGATC ((((((....)))))) the same measures were -33.9 kcal/mol and 42.9 °C.
For GATCTATGACTAGATC ((((((....)))))) the same measures were -26.7 kcal/mol and 37.1 °C.
For GATCTATGCCTAGATC ((((((....)))))) the same measures were -33.3 kcal/mol and 41 °C.
Consider GATCTATGTATAGATC ((((((....)))))), for which the folding enthalpy in data set [1] was -36.9 kcal/mol. The Tm in data set [2] turned out to be 48.2 °C.
Turning to GATCTATTGATAGATC ((((((....)))))), the folding enthalpy in data set [1] is -28.8 kcal/mol. Besides, in data set [2], the Tm is 44.7 °C.
For GATCTCAAATGAGATC ((((((....)))))), in that order: -37.8 kcal/mol and 50 °C.
For GATCTCAACGGAGATC ((((((....)))))), in that order: -35 kcal/mol and 52.3 °C.
For GATCTCAAGGAGATC ((((((...)))))), in that order: -37.4 kcal/mol and 54.2 °C.
GATCTCAATGAGATC ((((((...)))))): the folding enthalpy in data set [1] is -35.9 kcal/mol. In data set [2], the Tm is 50.6 °C.
For GATCTCAATGGAGATC ((((((....)))))) the same measures were -40.6 kcal/mol and 51.5 °C.
For GATCTCACACGAGATC ((((((....)))))) the same measures were -41.5 kcal/mol and 52.4 °C.
Regarding GATCTCACCCGAGATC ((((((....)))))), the folding enthalpy in data set [1] was -39.5 kcal/mol. In addition, the Tm in data set [2] was 53.1 °C.
For GATCTCACCTGAGATC ((((((....)))))) the same measures were -44.1 kcal/mol and 53.5 °C.
For GATCTCAGAAGAGATC ((((((....)))))), in that order: -33.5 kcal/mol and 50.6 °C.
For the sequence GATCTCAGCAGAGATC ((((((....)))))), the folding enthalpy in data set [1] was -31.9 kcal/mol. In addition, the Tm in data set [2] turned out to be 58.2 °C.
For GATCTCAGGAGAGATC ((((((....)))))), in that order: -34.7 kcal/mol and 50.8 °C.
Turning to GATCTCAGGCGAGATC ((((((....)))))), the folding enthalpy in data set [1] was -27.7 kcal/mol. In addition, the Tm in data set [2] is 51.5 °C.
For GATCTCAGGGAGATC ((((((...)))))) the same measures were -29.5 kcal/mol and 54.5 °C.
For GATCTCAGGGGAGATC ((((((....)))))) the same measures were -34.4 kcal/mol and 52.5 °C.
GATCTCATAGGAGATC ((((((....)))))): the folding enthalpy in data set [1] is -38.1 kcal/mol. Besides, the Tm in data set [2] was 51.2 °C.
For GATCTCATCGAGATC ((((((...)))))) the same measures were -36.1 kcal/mol and 55.8 °C.
For GATCTCATCTGAGATC ((((((....)))))) the same measures were -39.9 kcal/mol and 53.6 °C.
Take GATCTCATGCGAGATC ((((((....)))))): the folding enthalpy in data set [1] was -48.3 kcal/mol. For the same sequence, the Tm in data set [2] was determined as 52.1 °C.
For GATCTCATTCGAGATC ((((((....)))))), in that order: -39.4 kcal/mol and 53.5 °C.
For GATCTCATTTGAGATC ((((((....)))))) the same measures were -37.4 kcal/mol and 55.5 °C.
For GATCTCCAAGAGATC ((((((...)))))), in that order: -30.2 kcal/mol and 49.8 °C.
With GATCTCCAATGAGATC ((((((....)))))), the folding enthalpy in data set [1] is -34.2 kcal/mol. The Tm in data set [2] was 51.3 °C.
Regarding GATCTCCACGGAGATC ((((((....)))))), the folding enthalpy in data set [1] is -39.2 kcal/mol. In addition, in data set [2], the Tm was 55.9 °C.
As for GATCTCCATAGAGATC ((((((....)))))), in data set [1], the folding enthalpy was -33.4 kcal/mol. In data set [2], the Tm came to 56.8 °C.
For GATCTCCCGGGAGATC ((((((....)))))), in that order: -52.9 kcal/mol and 58.3 °C.
For GATCTCCGCAGAGATC ((((((....)))))), in that order: -34.6 kcal/mol and 57.8 °C.
For GATCTCCGGAGAGATC ((((((....)))))) the same measures were -39.4 kcal/mol and 52.7 °C.
Consider GATCTCCGTCGAGATC ((((((....)))))), for which, in data set [1], the folding enthalpy is -41.3 kcal/mol. Besides, the Tm in data set [2] was found to be 51 °C.
On to GATCTCCGTTGAGATC ((((((....)))))), for which, in data set [1], the folding enthalpy is -35.6 kcal/mol. Also, the Tm in data set [2] was 52.6 °C.
For GATCTCCTCCGAGATC ((((((....)))))) the same measures were -42.5 kcal/mol and 51.4 °C.
As for GATCTCCTTGGAGATC ((((((....)))))), the folding enthalpy in data set [1] is -47.6 kcal/mol. In addition, the Tm in data set [2] turned out to be 60.5 °C.
For GATCTCGACTGAGATC ((((((....)))))) the same measures were -45.9 kcal/mol and 55.8 °C.
Consider GATCTCGATCGAGATC ((((((....)))))), for which the folding enthalpy in data set [1] is -48.5 kcal/mol. Further, in data set [2], the Tm is 56.9 °C.
For GATCTCGCATGAGATC ((((((....)))))) the same measures were -44.8 kcal/mol and 61.6 °C.
For GATCTCGCCTGAGATC ((((((....)))))) the same measures were -36.8 kcal/mol and 54 °C.
For GATCTCGCGGGAGATC ((((((....)))))), in that order: -33.1 kcal/mol and 52.4 °C.
Turning to GATCTCGCTCGAGATC ((((((....)))))), the folding enthalpy in data set [1] was -44.8 kcal/mol. Further, the Tm in data set [2] came out at 57.5 °C.
